Molecules are shown by their SMILES.

Here are results for 22 compounds from ChEMBL document CHEMBL3286167 (J Med Chem, 2014).

Assay [1] has as its target Neurotensin receptor type 1 (Rattus norvegicus) (UniProt P20789). The assay can be described thus: Antagonist activity at rat NTS1 stably expressed in CHOK1 cells assessed as inhibition of NT-induced calcium release by FLIPR assay. It counts as functional, cell-based. The conditions noted are these: CHO-K1. The method in brief: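 Rat NTS1 CHO-k1 cells, plated at 30000/well on the assay day. Cells were loaded with Calcium 5 dye (1:40 in HBSS, 20 mM HEPES, 2.5 mM probenecid, pH 7.4) for 45 min at 37 °C, then preincubated with compound for 15 min. […] Fluorescence (ex 485/em 525 nm) read for 60 s on FlexStation II; three-parameter logistic fit; at least three experiments in duplicate.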

Assay [2] concerns the target T1, Neurotensin receptor type 2 (Rattus norvegicus) (UniProt Q63384).
T1 sequence (whole entry): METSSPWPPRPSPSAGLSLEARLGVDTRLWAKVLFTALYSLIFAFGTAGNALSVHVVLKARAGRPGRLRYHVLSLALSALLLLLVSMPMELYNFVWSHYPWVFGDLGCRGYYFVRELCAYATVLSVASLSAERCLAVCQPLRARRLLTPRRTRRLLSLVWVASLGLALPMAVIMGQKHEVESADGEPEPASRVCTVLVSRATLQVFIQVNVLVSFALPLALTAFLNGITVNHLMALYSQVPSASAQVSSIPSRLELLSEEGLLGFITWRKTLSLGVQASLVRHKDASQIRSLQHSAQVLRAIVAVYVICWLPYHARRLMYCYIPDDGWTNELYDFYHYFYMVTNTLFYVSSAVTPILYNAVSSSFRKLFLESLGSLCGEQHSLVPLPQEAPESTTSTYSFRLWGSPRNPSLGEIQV
Description: Agonist activity at rat NTS2 stably expressed in CHOK1 cells assessed as induction of calcium release by FLIPR assay relative to SR142948a. The assay is classed as functional, cell-based. The conditions noted are these: CHO-K1. The method, boiled down:
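Rat NTS2 expressed in CHO-k1 cells, plated at 25000/well the day before the assay. Cells were loaded with Calcium 5 dye (1:20 in HBSS, 20 mM HEPES, 2.5 mM probenecid, pH 7.4) for 45 min at 37 °C, then pretreated with 10% DMSO added 1:10. Full-log compound dilutions were read on FLIPR Tetra every second for 100 s. Emax is expressed as % of the full-agonist standard; EC50 from a three-parameter logistic fit; at least three experiments in duplicate.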

The target of assay [3] is T2, Neurotensin receptor type 2 (Rattus norvegicus, UniProt Q63384).
T2 sequence (Q63384 whole entry): T1 sequence (whole entry)
The assay can be described thus: Agonist activity at rat NTS2 stably expressed in CHOK1 cells assessed as induction of calcium release by FLIPR assay. The assay is classed as functional, cell-based, CHO-K1.

Assay [4] addresses T2, Neurotensin receptor type 2. Description: Displacement of [125I]NT at rat NTS2 overexpressed in CHOK1 cells after 30 mins by gamma counting. It counts as cell-based, CHO-K1.
Assay [5] deals with Neurotensin receptor type 1 (Rattus norvegicus, UniProt P20789). The assay can be described thus: Agonist activity at rat NTS1 stably expressed in CHOK1 cells assessed as induction of calcium release by FLIPR assay. The assay is classed as functional, cell-based. The conditions noted are these: cho-k1.
Sequence of Neurotensin receptor type 1 (P20789 whole entry): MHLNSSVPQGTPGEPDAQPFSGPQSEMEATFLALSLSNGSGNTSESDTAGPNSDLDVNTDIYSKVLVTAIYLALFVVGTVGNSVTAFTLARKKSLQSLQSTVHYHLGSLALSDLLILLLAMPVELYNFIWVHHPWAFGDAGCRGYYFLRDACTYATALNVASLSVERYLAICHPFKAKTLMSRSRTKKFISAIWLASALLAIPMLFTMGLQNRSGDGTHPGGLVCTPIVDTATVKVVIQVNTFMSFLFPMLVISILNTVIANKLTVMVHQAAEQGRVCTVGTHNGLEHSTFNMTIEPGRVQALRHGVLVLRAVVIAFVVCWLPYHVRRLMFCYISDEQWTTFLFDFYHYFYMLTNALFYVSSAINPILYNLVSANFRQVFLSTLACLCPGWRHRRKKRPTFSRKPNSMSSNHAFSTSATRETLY

Sequence of Neurotensin receptor type 1 (Rattus norvegicus) (P20789 whole entry): as above

Usually Emax stands for the size of the effect at its maximum, as opposed to the concentration needed. Take `COc1cccc(OC)c1-c1cc(C(=O)N[C@H](C(=O)O)C2CCCCC2)nn1-c1cccc2ccccc12`: in assay [1], the Ke came to 58 nM. Moreover, the maximum response (Emax) in assay [2] turned out to be 45%. As for `O=C(N[C@H](C(=O)O)C1CCCCC1)c1cc(-c2c(F)cccc2F)n(-c2ccnc3cc(Cl)ccc23)n1`, the Emax in assay [2] worked out at 15%. In general, EC50 refers to the concentration at which the effect is half-maximal. As a reminder, the Ki is a measure of affinity in units of concentration, obtained from inhibition or displacement. A lower Ki goes with tighter binding. With `COc1cccc(OC)c1-c1cc(C(=O)NC2(C(=O)O)C3CC4CC(C3)CC2C4)nn1-c1ccnc2cc(Cl)ccc12` (configuration not stated) [REMINERTANT], the 50% effective concentration (EC50) in assay [3] (read-out: EC50) was 120 nM. Also, affinity in assay [4] was put at a Ki of 62 nM. Besides, the Emax in assay [2] stood at 100%. Regarding `COc1ccccc1-c1cc(C(=O)N[C@H](C(=O)O)C2CCCCC2)nn1-c1ccnc2cc(Cl)ccc12`, in assay [1], the Ke was determined as 1680 nM. Further, in assay [2], the maximum response (Emax) is 25%. Turning to `CCc1c(C(=O)N[C@H](C(=O)O)C2CCCCC2)nn(-c2ccnc3cc(Cl)ccc23)c1-c1c(OC)cccc1OC`, the EC50 in assay [3] (read-out: EC50) turned out to be 94 nM. The compound also gave an inhibitory constant (Ki) in assay [4] of 1180 nM. For the same compound, the maximal effect (Emax) in assay [2] was found to be 15%. `C[C@@H]1CN([C@H]2CC[C@](C#N)(c3ccc(F)cc3)CC2)CC[C@]1(C(=O)O)c1ccccc1` [LEVOCABASTINE]: the EC50 result in assay [5] is “Not Active”. The maximal response (Emax) in assay [2] came to 16%. `CC[C@H](C)[C@H](NC(=O)[C@H](Cc1ccc(O)cc1)NC(=O)[C@@H]1CCCN1C(=O)[C@H](CCCN=C(N)N)NC(=O)[C@@H](N)CCCN=C(N)N)C(=O)N[C@@H](CC(C)C)C(=O)O`: in assay [3] (cho-k1), the EC50 result is on record as “Not Active”. For the compound `COc1cccc(OC)c1-c1cc(C(=O)NC2(C(=O)O)CCCCC2)nn1-c1cccc2ccccc12`, the Ke in assay [1] amounted to 230 nM. Also, in assay [2], the maximal effect (Emax) worked out at 35%. With `COc1cccc(OC)c1-c1cc(C(=O)NC2(C(=O)O)CCCCC2)nn1-c1ccnc2cc(Cl)ccc12`, in assay [1], the Ke is 157 nM. For the same compound, the Emax in assay [2] is 78%. The matching figures for `COc1cccc(OC)c1-c1cc(C(=O)NC2(C(=O)O)CCCCCC2)nn1-c1ccnc2cc(Cl)ccc12`: 42 nM and 89%. The like results for `COc1cccc(OC)c1-c1cc(C(=O)NC2(C(=O)O)C3CC4CC(C3)CC2C4)nn1-c1ccc(F)cc1` (configuration not stated) were, in that order, 191 nM and 34%. The like results for `COc1cccc(OC)c1-c1cc(C(=O)N[C@H](C(=O)O)C2CCCCC2)nn1-c1ccnc2cc(Cl)ccc12` were, in that order, 23 nM and 86%. `COc1cccc(OC)c1-c1cc(C(=O)NC2C3CC4CC(C3)CC2C4)nn1-c1ccnc2cc(Cl)ccc12` (configuration not stated): the EC50 result in assay [3] (cho-k1) is “Not Active”.

On to `COc1cccc(OC)c1-c1cc(C(=O)N[C@H](C(=O)O)C2CCCCC2)nn1-c1ccc(F)cc1`, for which, in assay [1], the Ke turned out to be 3340 nM. The maximal response (Emax) in assay [2] is 22%.

As for `COc1cccc(OC)c1-c1cc(C(=O)NC2(C(=O)O)CCCCC2)nn1-c1ccc(F)cc1`, the Emax in assay [2] is 15%. For `COc1cccc(OC)c1-c1cc(C(=O)NC2(C(=O)O)CCCC2)nn1-c1ccnc2cc(Cl)ccc12`, the Ke in assay [1] worked out at 222 nM. Moreover, the Emax in assay [2] was 76%. Take `COc1ccccc1-c1cc(C(=O)N[C@H](C(=O)O)C2CCCCC2)nn1-c1cccc2ccccc12`: the Ke in assay [1] was determined as 1400 nM. Moreover, the maximum response (Emax) in assay [2] came to 18%.

In the case of `COc1ccc(OC)c(-c2cc(C(=O)N[C@H](C(=O)O)C3CCCCC3)nn2-c2ccnc3cc(Cl)ccc23)c1`, the Ke in assay [1] turned out to be 1280 nM. The Emax in assay [2] came out at 19%. Turning to `COc1ccc(-c2cc(C(=O)N[C@H](C(=O)O)C3CCCCC3)nn2-c2ccnc3cc(Cl)ccc23)c(OC)c1`, in assay [2], the Emax was 12%.

For `COc1cccc(OC)c1-c1cc(C(=O)NC2(C(=O)O)C3CC4CC(C3)CC2C4)nn1-c1ccc(C(=O)N(C)CCCN(C)C)cc1C(C)C` (configuration not stated), the concentration for a half-maximal effect (EC50) in assay [3] (read-out: EC50) was found to be 20 nM. The same compound registered a Ki in assay [4] of 6 nM. For the same compound, the Emax in assay [2] is 100%.

Consider `COc1ccccc1-c1cc(C(=O)NC2(C(=O)O)CCCCC2)nn1-c1cccc2ccccc12`, for which the Ke in assay [1] is 7380 nM. Further, in assay [2], the Emax turned out to be 18%. The like results for `COc1ccccc1-c1cc(C(=O)NC2(C(=O)O)CCCCC2)nn1-c1ccnc2cc(Cl)ccc12` were, in that order, 4550 nM and 35%.
